Screening results as filed in PubChem BioAssay.
MrgX1 PAM: human MrgX1 positive allosteric modulation, primary screen | MrgX1-HEK293, Fluo-4 calcium flux, FDSS; active compounds read high | B-score at 10 µM | Q96LB2 | AID 588675 | hit rate 0.63% among 310,000;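 active means plate-corrected calcium response at least 3 library SD above typical, normal starting fluorescence, not activating the receptor alone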;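 further: compound read alongside a low EC10 to EC30 dose of BAM8-22 agonist; peak minus trough fluorescence over baseline measured at the second addition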
Target sequence (Q96LB2 whole entry, looked up): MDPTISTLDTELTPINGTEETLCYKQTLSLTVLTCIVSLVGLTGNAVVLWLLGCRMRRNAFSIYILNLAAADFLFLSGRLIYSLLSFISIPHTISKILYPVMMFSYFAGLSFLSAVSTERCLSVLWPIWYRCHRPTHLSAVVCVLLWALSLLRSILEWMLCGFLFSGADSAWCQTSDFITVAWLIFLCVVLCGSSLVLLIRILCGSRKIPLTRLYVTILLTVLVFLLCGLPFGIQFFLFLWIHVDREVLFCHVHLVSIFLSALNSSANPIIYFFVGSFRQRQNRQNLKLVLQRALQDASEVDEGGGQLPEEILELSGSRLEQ
MrgX1 ag: activates human MrgX1 receptor signaling. Q96LB2. MrgX1-HEK293 cells, Fluo-4 calcium fluorescence, agonist mode; active compounds read high. B-score at 10 µM. hit rate 0.44% among 310,000;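 active means calcium response B-score plate-corrected fluorescence ratio at least 3 library SD, with starting fluorescence B-score inside 5 SD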
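Material – MrgX1-expressing HEK293 cells · Input – 15,000 cells seeded per well · Dosing – compound as first of three additions · Times – overnight seeding, then 1 h dark dye loading · Measured by – kinetic Fluo-4 NW fluorescence of intracellular calcium · Read-out – B-scored fluorescence response ratio · Benchmarks – positive and negative control wells on each plate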
RGS4 pot: potentiators or activators of RGS4; HEK293 M3R/inducible RGS4, carbachol calcium flux Fluo4; active compounds read low; B-score at 10 µM; hit rate 0.92% among 310,000;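 active means B-score of the integrated calcium signal more than 4 SD below the library mean, with starting fluorescence not abnormally high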;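 further: negative B-score means reduced calcium response which marks RGS4 activation or potentiation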
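Material: Inducible-RGS4 HEK293 cells carrying M3 receptor; also added: carbachol at ECmax as muscarinic agonist stimulus; incubation: compound preincubation 20 min at room temperature before agonist; signal: Fluo4-AM (2 µM) calcium-flux fluorescence, kinetic read; measure: integrated calcium ratio converted to B score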
MrgX1 antag: blocks BAM8-22 activation of human MrgX1 receptor | hit rate 1.3% among 310,000 | B-score at 10 µM | MRGX1-HEK293 calcium flux, Fluo-4, BAM8-22 antagonism; active compounds read low | Q96LB2;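 active means calcium-response B-score plate-corrected more than 3 library SD below zero, starting fluorescence within 5 deviations, no agonist response on first addition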;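 further: peak minus trough fluorescence over baseline after final BAM8-22 challenge near maximal dose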
RGS4 inh: human RGS4 inhibition; HEK293 M3R/RGS4 inducible, Fluo-4 calcium flux; active compounds read high; triggered by carbachol at its EC20; B-score at 10 µM; hit rate 0.45% among 310,000;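 active means B-score, a plate-corrected calcium signal, over three deviations above library mean, with baseline fluorescence within five deviations of library mean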;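 further: RGS4 expression induced by doxycycline in cells with stable M3 receptor; B-score is computed from the integrated fluorescence ratio over baseline after carbachol; higher B-score means a larger calcium signal and so more RGS4 inhibition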
Target sequence (P49798 whole entry, looked up): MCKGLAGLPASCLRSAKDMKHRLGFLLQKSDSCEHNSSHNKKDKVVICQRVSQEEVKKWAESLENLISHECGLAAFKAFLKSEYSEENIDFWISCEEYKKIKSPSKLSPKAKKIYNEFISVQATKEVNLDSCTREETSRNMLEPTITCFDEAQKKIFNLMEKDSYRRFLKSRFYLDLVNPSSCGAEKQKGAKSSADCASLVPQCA
MrgX1 antag conf: human MrgX1 receptor antagonism, re-confirmation screen; remaining BAM8-22 calcium response % of control (active compounds read low), % at 10 µM; shares compounds with MrgX1 antag; hit rate 19% among 2,300; MrgX1-HEK293, BAM8-22 calcium flux, Fluo-4; active compounds read low;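 active means remaining agonist calcium response no higher than 100% minus 3 SD of agonist-only control wells, with starting fluorescence near control levels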;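 further: agonist BAM8-22 given at a near maximal EC90 to ECmax level; peak minus minimum fluorescence divided by baseline after agonist addition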
HEK293 Ca flux: activity in parental HEK293 cells lacking MrgX1. shares compounds with MrgX1 antag. Fluo-4 calcium fluorescence, FDSS. fluorescence ratio F(max-min)/F0 at 10 µM. hit rate 2% among 4,000;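 active means duplicate-averaged calcium fluorescence ratio at least three times the standard deviation of buffer wells, a nonspecific response in parental cells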
HEK293 Ca counter: counter-screen for MrgX1 allosteric activators: effect in parental HEK293 cells | shares compounds with MrgX1 antag | parental HEK293 calcium flux, Fluo-4 fluorescence ratio; active compounds read high | fluorescence ratio F(max-min)/F0 at 10 µM | hit rate 0.4% among 4,000;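 active means calcium fluorescence ratio, averaged over duplicates, at least 3 SD of the buffer-well ratio, meaning a nonspecific response in receptor-free cells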;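 further: untransfected parental HEK293 lacking MrgX1 used as counterscreen for MrgX1 allosteric activators; fluorescence change taken during the second addition on a kinetic imager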
HEK293 Ca cntr2: activity in parental HEK293 cells lacking MrgX1 receptor | fluorescence ratio F(max-min)/F0 at 10 µM | hit rate 8.7% among 4,000 | shares compounds with MrgX1 antag | AID 624115 | Fluo-4 calcium fluorescence (FDSS); active compounds read high;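 active means calcium fluorescence ratio at least three times the spread of buffer wells, meaning a non-specific response in parental cells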
The depositor's hits bear a star; i = inactive; . = no result given. Most compounds without a hit are left out; they make up all but 3.5% or so of the library.

SMILES | MrgX1 PAM | MrgX1 ag | RGS4 pot | MrgX1 antag | RGS4 inh | MrgX1 antag conf | HEK293 Ca flux | HEK293 Ca counter | HEK293 Ca cntr2
CC1(c2ccc(OC(F)F)cc2)NC(=O)N(CC(=O)Nc2ccc3c(c2)OCO3)C1=O (stereo not given) | i | i | i | -6.33* | i | i | i | i | i
CC(=O)N/N=c1\sc2ccccc2n1C | i | i | i | i | i | . | . | . | .
CCc1nnc(NC(=O)CSc2nc3cccnc3n2Cc2ccccc2)s1 | i | i | i | -5.85* | i | i | i | i | i
COC(=O)c1ccccc1NC(=O)c1cc2sccc2n1C | i | i | i | -7.32* | i | 84.7%* | i | i | i
CCOC(=O)c1c(NC(=O)c2c(Br)cnn2CC)sc(C)c1C | i | i | i | -7.1* | i | i | i | i | i
COC(=O)CNC(=O)COC(=O)Cc1ccc(Cl)cc1 | i | i | i | i | i | . | . | . | .
O=C(CCc1ccccc1)NC1CCSC1=O (stereo not given) | i | i | i | -6.06* | i | i | i | i | i
O=C(C1=C[C@H](C2CCCCC2)C[C@H](OCCCCO)O1)N1CCN(Cc2ccccc2)CC1 | i | i | i | i | i | . | . | . | .
COCCNc1ccc(S(=O)(=O)N2CCCC2)cn1 | i | i | i | -5.01* | i | i | i | i | i
COc1ccc(CCNc2nc(N3CCOCC3)nc(N3CCOCC3)n2)cc1OC | i | i | i | -5.9* | i | i | i | i | i
CCOCCn1c(CC)nc2ccccc21 | i | i | i | i | i | . | . | . | .
O=C(Nc1ccc(Cl)c(C(F)(F)F)c1)N1CCCC(O)C1 (stereo not given) | i | i | i | -6.16* | i | i | i | i | i
Cn1c(SCC(=O)c2cc(Cl)c(Cl)s2)nnc1-c1ccco1 | i | i | i | -4.78* | i | i | i | i | i
CCCCNC(=S)Nc1ccc(SC(F)F)cc1 | i | i | i | -6.93* | i | i | i | i | i
C(=N\n1cnnc1)/c1ccccn1 | i | i | i | i | i | . | . | . | .
COc1ccc(/C=C/C(=O)NCCc2ccc(OC)c(OC)c2)cc1 | i | i | i | i | i | . | . | . | .
Cn1c(-c2ccccn2)[n+](C)c2ccccc21 | i | i | i | i | i | . | . | . | .
CCN(CC)CCOC(=O)C1(c2ccc(OC)c(OC)c2)CCCC1 | i | i | i | i | i | . | . | . | .
CCc1ccc(/C=C2\C(=N)N3N=C(CC(=O)N4CCCCC4)SC3=NC2=O)cc1 | i | i | i | i | i | . | . | . | .
O=C(/C=C1\SC(=O)NC1=O)Nc1ccc(C(=O)O)cc1 | i | i | i | -10.4* | i | i | i | i | i
CC(C)c1ccc(NC(=O)C2CC(=O)N(C(C)C)C2)cc1 (stereo not given) | i | i | i | -8.96* | i | i | i | i | i
Cc1ccc(NC(=O)CN(C)C(=O)c2cccc(Br)c2)cc1 | i | i | i | i | i | . | . | . | .
COc1cc(NC(=O)CSc2ncnc3scc(-c4ccccc4)c23)c(C(=O)O)cc1OC | i | i | i | i | i | . | . | . | .
COc1ccc(Cl)cc1NC(=O)CN(C)C(C)C(=O)NC(=O)NC1CCCCC1 (stereo not given) | i | i | i | i | i | . | . | . | .
COCc1c(CCl)cnc(C)c1O | i | i | i | i | i | . | . | . | .
SMILES | MrgX1 PAM | MrgX1 ag | RGS4 pot | MrgX1 antag | RGS4 inh | MrgX1 antag conf | HEK293 Ca flux | HEK293 Ca counter | HEK293 Ca cntr2
Cc1cc2nc(-c3ccc(SCC(=O)Nc4ccc(S(=O)(=O)N5CCCC5)cc4)nc3)[nH]c2cc1C | i | i | i | i | i | . | . | . | .
O=C(CCC(=O)N1CCOc2ccccc21)NCCCN1CCN(Cc2ccccc2)CC1 | i | i | i | i | i | . | . | . | .
CCOC(=O)c1cc(-c2ccccc2)n(Cc2cc(CC)no2)n1 | i | i | i | -5.51* | i | i | i | i | i
COc1ccc(C(=O)c2sc3nc(C)cc(-c4cccs4)c3c2N)cc1 | . | . | i | . | i | . | . | . | .
Cc1ccc(C(=O)NC2CC3CCC(C2)N3Cc2ccco2)cc1 (stereo not given) | i | i | i | -7.81* | i | i | i | i | i
Cc1cc(C)c(S(=O)(=O)N2CCCc3ccccc32)c(C)c1 | i | i | i | -7.12* | i | i | i | i | 51.7*
CCO[C@H]1OC(C(=O)Nc2ccccc2)=C[C@@H](C)[C@@H]1CCCO | i | i | i | i | i | . | . | . | .
CC(c1ccccc1)C1C(C#N)=C(N)OC2=C1C(=O)CC(C)(C)C2 (stereo not given) | i | i | i | i | i | . | . | . | .
CC(C)(O)c1cn(-c2nonc2N)nn1 | i | i | i | i | i | . | . | . | .
CC1=C(C(=O)Nc2ccccn2)C(c2cn(C)nc2C)C2=C(CCCC2=O)N1 (stereo not given) | i | i | i | -4.94* | i | i | i | i | i
CC(C)C(c1nnnn1C1CCCC1)N1CCCc2ccccc21 (stereo not given) | i | i | i | -6.05* | i | i | i | i | i
Cc1ccccc1C(=O)Nc1cccc(-c2ccc(N3CCOCC3)nn2)c1 | i | i | i | -5* | i | i | i | i | i
Cc1ccc(Nc2ccc(NCc3ccccc3)nn2)cc1C | i | i | i | i | i | . | . | . | .
Cc1cc(C(=O)Nc2ccc3c(c2)OCO3)cs1 | i | i | i | i | i | . | . | . | .
CCOC(=O)CSc1n[nH]c(-c2cccnc2)n1 | i | i | i | -6.96* | i | i | i | i | i
